Results as given in ChEMBL document CHEMBL3853310, “Daphnane Diterpenes from Daphne genkwa Activate Nurr1 and Have a Neuroprotective Effect in an Animal Model of Parkinson's Disease” (J Nat Prod, 2016).
The source made the active and inactive calls. No cut-off for these calls is given here.

Legend:
[1] = tested on: SH-SY5Y; assay: Neuroprotective activity against 6-OHDA-induced cell death in human SH-SY5Y cells assessed as decrease in cleaved caspase-3 level at 6 uM by Western blot method; assay type: functional, cell-based
Summary of the method: (§1)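 SH-SY5Y cells exposed to 6-OHDA in serum-free N-2 medium ± compound at 6 µM. Lysates in Triton/Tris/NaCl/PMSF, SDS-PAGE, PVDF blot, HRP secondary, ECL detection of cleaved caspase-3 and cytosolic cytochrome c. Actin and SOD-1 used as loading controls.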

[2] = biological target: Nuclear receptor subfamily 4 group A member 2 (Mus musculus) (UniProt Q06219); assay: Activation of mouse Nurr1 transfected in human SK-N-BE(2)C cells by luciferase reporter gene assay; assay type: cell-based
Sequence of Nuclear receptor subfamily 4 group A member 2 (Mus musculus) (Q06219 whole entry, the tested form may be a part): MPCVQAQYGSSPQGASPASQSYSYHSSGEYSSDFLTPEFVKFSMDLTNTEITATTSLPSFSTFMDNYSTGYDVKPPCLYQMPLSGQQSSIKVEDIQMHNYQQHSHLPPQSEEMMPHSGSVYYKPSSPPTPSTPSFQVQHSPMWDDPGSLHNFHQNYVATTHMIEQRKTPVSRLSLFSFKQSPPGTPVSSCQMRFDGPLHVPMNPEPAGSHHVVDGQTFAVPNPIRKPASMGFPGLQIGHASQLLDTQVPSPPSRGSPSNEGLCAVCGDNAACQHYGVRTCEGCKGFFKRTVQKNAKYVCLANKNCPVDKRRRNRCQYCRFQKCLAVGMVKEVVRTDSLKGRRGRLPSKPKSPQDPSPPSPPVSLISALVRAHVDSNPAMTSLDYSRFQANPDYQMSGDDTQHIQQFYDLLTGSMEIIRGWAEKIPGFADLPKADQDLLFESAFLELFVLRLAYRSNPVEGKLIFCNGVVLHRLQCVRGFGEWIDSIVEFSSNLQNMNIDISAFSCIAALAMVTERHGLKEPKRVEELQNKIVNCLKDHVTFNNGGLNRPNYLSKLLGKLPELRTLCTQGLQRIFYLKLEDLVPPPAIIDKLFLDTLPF
Summary of the method: (§2)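 SK-N-BE(2)C neuroblastoma cells plated 1.5 × 10^5/well a day before, transfected with pTH2600LUC (2.6 kb rat TH promoter), pCMV Nurr1-myc, pZeoSV-Nurr1(LBD), p8xGAL-Luc and pRSV-β-gal control (0.5 µg DNA/well total). Test agent added 6 h post-transfection in DMEM with 1% charcoal-stripped serum, incubated overnight. Firefly luciferase read, normalized to β-galactosidase.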

[3] = biological target: Nuclear receptor subfamily 4 group A member 2 (Mus musculus) (UniProt Q06219); assay: Activation of mouse Nurr1 transfected in human SK-N-BE(2)C cells at 0.3 uM by luciferase reporter gene assay relative to control; assay type: cell-based; summary of the method: as §2
[4] = Cytotoxicity against human SK-N-BE(2)C cells up to 30 uM; assay type: toxicity, cell-based
[5] = tested on: SH-SY5Y; assay: Neuroprotective activity against 6-OHDA-induced cell death in human SH-SY5Y cells assessed as increase in cell viability at 6.25 uM by MTT reduction assay; assay type: functional, cell-based
Summary of the method: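 SH-SY5Y cells grown 2 days on poly-D-lysine in DMEM with 10% horse serum and 5% FBS, then switched to serum-free N-2 medium containing 6-OHDA ± compound. Viability by MTT (1 mg/mL final, 1 h), formazan solubilized 24 h in Triton/HCl/isopropanol, absorbance 570 nm. ANOVA with Tukey–Kramer, n = 4.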

[6] = Cytotoxicity against human SH-SY5Y cells assessed as decrease in cell viability at higher concentrations by MTT reduction assay; assay type: toxicity, cell-based
[7] = tested on: SH-SY5Y; assay: Neuroprotective activity against 6-OHDA-induced cell death in human SH-SY5Y cells assessed as decrease in release of mitochondrial cytochrome c into cytosolic fraction at 6 uM by Western blot method; assay type: functional, cell-based; summary of the method: as §1
[8] = tested on: BV-2; assay: Antiinflammatory activity in mouse BV2 cells assessed as downregulation of LPS-induced IL-1beta mRNA expression at 3 uM by qRT-PCR method; assay type: functional, cell-based
Summary of the method: (§3)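 BV-2 mouse microglia (DMEM, 10% heat-inactivated FBS, 2 mM glutamine) in six-well plates at 1.0 × 10^5 cells/well, given LPS with or without compound at 37 °C. RNA extracted. IL-1β and IL-6 mRNA measured by SYBR Green real-time PCR on cDNA from 50 ng DNase-treated RNA. ANOVA with Tukey–Kramer, n = 4.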

[9] = tested on: BV-2; assay: Antiinflammatory activity in mouse BV2 cells assessed as downregulation of LPS-induced IL-6 mRNA expression at 3 uM by qRT-PCR method; assay type: functional, cell-based; summary of the method: as §3
[10] = tested on: BV-2; assay: Antiinflammatory activity in mouse BV2 cells assessed as downregulation of LPS-induced IL-1beta level at 3 uM by Western blot method; assay type: functional, cell-based
[11] = tested on: BV-2; assay: Antiinflammatory activity in mouse BV2 cells assessed as downregulation of LPS-induced IL-6 level at 3 uM by Western blot method; assay type: functional, cell-based
[12] = tested on: Rattus norvegicus; assay: Neuroprotective activity in 6-OHDA-lesioned Sprague-Dawley rat model of parkinson disease assessed as decrease in d-amphetamine-induced ipsilateral rotations at 0.5 mg/kg/day, ip administered for 2 weeks measured on day 14 and 42 post 6-OHDA lesion induction relative to vehicle-treated control; assay type: functional, organism-based
Summary of the method: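 Sprague-Dawley rats (140–160 g), desipramine 25 mg/kg ip 30 min before surgery, under Zoletil anesthesia. 6-OHDA 8 µL of 2.5 µg/µL injected into left striatum. Compound in saline with 0.25% ethanol or vehicle given ip daily for 2 weeks (n = 10 vs 14). d-Amphetamine 5 mg/kg. Ipsilateral turns counted for 30 min starting 30 min after dosing, at weeks 2 and 6. Student's t-test.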

[13] = tested on: Rattus norvegicus; assay: Neuroprotective activity in 6-OHDA-lesioned Sprague-Dawley rat model of parkinson disease assessed as decrease in loss of tyrosine hydroxylase-positive immunoreactive neuronal cell levels in ipsilateral side of substantia nigra pars compacta by measuring cell levels in intact contralateral side at 0.5 mg/kg/day, ip administered for 2 weeks measured on day 43 post 6-OHDA lesion induction by immunohistochemical analysis (reference value: 24.62 +/- 3.48%); assay type: functional; design: scale not given: the % may be the effect or the level left
Summary of the method: (§4)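 Same unilateral striatal 6-OHDA rat model with 2-week daily ip dosing (vehicle 0.25% ethanol). Perfused with 4% PFA on day 43. 40 µm coronal sections stained by DAB for TH (SNc, AP −4.8 to −5.5) or Iba-1 (striatum, AP +1.0 to +0.6). Cells counted in three sections per animal. TH expressed as % of contralateral side. Student's t-test, n = 10–14.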

[14] = tested on: Rattus norvegicus; assay: Antiinflammatory activity in 6-OHDA-lesioned Sprague-Dawley rat model of parkinson disease assessed as decrease in Iba-1 positive cell levels in striatum at 0.5 mg/kg/day, ip administered for 2 weeks measured on day 43 post 6-OHDA lesion induction by immunohistochemical analysis relative to vehicle-treated control; assay type: functional, organism-based; summary of the method: as §4

Row | Compound | Activity [1] | Activity [2] | fold change (FC) [3] | Activity [4] | Activity [5] | Activity [6] | Activity [7] | Activity [8] | Activity [9] | Activity [10] | Activity [11] | Activity [12] | Activity [13] | Activity [14]
1 | C=C(C)[C@@]12OC3(/C=C/C=C/CCCCC)O[C@@H]1[C@@H]1[C@@H]4O[C@]4(CO)[C@@H](O)[C@]4(O)C(=O)C(C)=C[C@H]4[C@@]1(O3)[C@H](C)[C@H]2OC(=O)c1ccccc1 | Active | Dose-dependent effect | 3.5 | Non-Toxic | Active | Toxic | Active | Active | Active | Active | Active | Active | 40.28% | Active
2 | C=C(C)[C@]12C[C@@H](C)[C@@]34OC(c5ccccc5)(O[C@@H]1[C@@H]3[C@@H]1O[C@]1(CO)[C@@H](O)[C@@]1(O)[C@H]4C[C@H](C)[C@@H]1OC(=O)c1ccccc1)O2 | Active | Dose-dependent effect | 3 | Non-Toxic | Active | Toxic | Active | Active | Active | Active | Active |  |  | 
